ChEMBL document CHEMBL5505959, “Identification of 4-amino-2-Pyridones as new potent PCSK9 inhibitors: From phenotypic hit discovery to in vivo tolerability” (Eur J Med Chem, 2024)
Active and inactive are the calls of the source. The rule behind the calls is not given here.

Key:
HepG2 [1] = test: Downregulation of PCSK9 protein level in human HepG2 cells at 2.5 uM by Western blot analysis; assay type: functional, cell-based
Outline: (§1)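 HepG2 cells were treated overnight or for 24 h, alone or with simvastatin 40 μM. Lysates (1 % NP-40, 150 mM NaCl, 50 mM Tris-HCl pH 7.5) were loaded at 25 µg protein on 4–20 % SDS-PAGE. Blots were probed for proPCSK9, mature PCSK9 and LDLR, and densitometry was normalized to β-actin or GAPDH. Mean ± SD of three independent experiments.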

[2] = Toxicity in C57BL/6 mouse assessed as effect on gut at 40 mg/kg, sc measured after 7 days by macroscopic analysis; conditions: in vivo, 168 h
[3] = Toxicity in C57BL/6 mouse assessed as effect on liver at 40 mg/kg, sc measured after 7 days by H and E staining based analysis; assay type: organism-based; conditions: in vivo, 168 h, time 7 day
Outline: (§2)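 Male C57BL/6J mice, three months old, 26–30 g (n = 5–6/group), received daily sc injections of 40 mg/kg in Transcutol, 50 µl, for seven days. Controls were vehicle and SBC-115076 4 mg/kg. Readouts were daily body weight, open-field locomotion and modified SHIRPA, and gross organ inspection. Liver H&E cryosections were scored by two operators; plasma cholesterol by colorimetric assay, PCSK9 by ELISA.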

[4] = Toxicity in C57BL/6 mouse assessed as abnormal secretion at 40 mg/kg, sc measured after 7 days; assay type: organism-based; conditions: in vivo, 168 h, time 7 day; outline: as §2
HepG2 [5] = test: Cytotoxicity against human HepG2 cells assessed as reduction in cell viability at 5 uM measured after 24 hrs by SRB assay relative to control; assay type: functional
Outline: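 HepG2 seeded 8000 cells/well in complete MEM; next day medium replaced with 0.4 % FBS medium containing compound or DMSO control. Viability was read by sulforhodamine B assay after 24 h, with absorbance at 570 nm. Dose-response series used 6.25, 12.5, 25, 50 or 100 μM; newer analogues were tested at a fixed 5 μM. Data are mean ± SD of three independent experiments.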

HepG2 [6] = test: Downregulation of proPCSK9 level in human HepG2 cells by Western blot analysis; assay type: functional, cell-based; outline: as §1
[7] = Toxicity in C57BL/6 mouse assessed as spontaneous locomotor activity at 40 mg/kg, sc measured after 7 days; assay type: organism-based; conditions: in vivo, 168 h, time 7 day
Outline: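 Open-field test in male C57BL/6J mice: 10 min free exploration of a 50 × 50 × 40 cm wooden chamber, with distance and speed tracked automatically. Basal sessions were run before dosing, then testing continued across daily 50 µl subcutaneous injections (40 mg/kg, Transcutol vehicle). Distance, mean speed and % time in corners and arena were recorded as part of a modified SHIRPA screen.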

[8] = Toxicity in C57BL/6 mouse assessed as effect on urination at 40 mg/kg, sc measured after 7 days; assay type: organism-based; conditions: in vivo, 168 h, time 7 day; outline: as §2
[9] = Toxicity in C57BL/6 mouse assessed as tremor at 40 mg/kg, sc measured after 7 days; assay type: organism-based; conditions: in vivo, 168 h, time 7 day
Outline: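 General health of subcutaneously dosed C57BL/6J mice (40 mg/kg daily, Transcutol, seven days) was tracked with a modified SHIRPA screen covering phenotype, sensory and neuropsychiatric functions. Body weight was recorded daily as % change from the day −3 to −1 baseline.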

[10] = Toxicity in C57BL/6 mouse assessed as abnormal arrangements of hepatocyte at 40 mg/kg, sc measured after 7 days by histopathological analysis; assay type: organism-based; conditions: hepatocytes, 168 h, time 7 day; outline: as §2
[11] = Toxicity in C57BL/6 mouse assessed as inflammatory cells infiltration at 40 mg/kg, sc measured after 7 days by histopathological analysis; assay type: organism-based; conditions: in vivo, 168 h, time 7 day
Outline: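 Male C57BL/6J mice, 3 months old, 26–30 g, given 40 mg/kg subcutaneously in 100 % Transcutol (vehicle group) for seven days. Killed 6 h after the last injection. Liver fixed in 4 % PFA, cryoprotected in 20 % sucrose and cut into 7 µm cryosections. Sections stained with hematoxylin/eosin and scored by two operators for hepatocyte arrangement, inflammatory infiltration and necrosis.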

[12] = Downregulation of PCSK9 mRNA level in human HepG2 cells at 5 uM by qRT-PCR analysis relative to control; assay type: functional
Outline: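 Total RNA was taken from treated HepG2 cells for RT-qPCR of PCSK9, FAS and HMG-CoA reductase. Cycling was 50 °C 10 min, 95 °C 2 min, then 40 cycles of 95 °C 5 s and 60 °C 10 s. Relative quantification used ΔΔCt against 18S, corrected for primer efficiency. Mean ± SD of three independent experiments.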

[13] = Toxicity in C57BL/6 mouse assessed as drug tolerance at 40 mg/kg, sc measured after 7 days; assay type: organism-based; conditions: in vivo, 168 h, time 7 day; outline: as §2
[14] = Toxicity in C57BL/6 mouse assessed as effect on plasma total cholesterol level at 40 mg/kg, sc measured after 7 days by biochemical assay; conditions: in vivo, 168 h
HepG2 [15] = test: Induction of LDLR expression in human HepG2 cells by Western blot analysis; assay type: functional, cell-based; outline: as §1
[16] = Toxicity in C57BL/6 mouse assessed as changes in fur sheen at 40 mg/kg, sc measured after 7 days; assay type: organism-based; conditions: in vivo, 168 h, time 7 day; outline: as §2
[17] = Toxicity in C57BL/6 mouse assessed as effect on brain at 40 mg/kg, sc measured after 7 days by H and E staining based analysis; assay type: organism-based; conditions: in vivo, 168 h, time 7 day
HepG2 [18] = test: Upregulation of LDLR/PCSK9 in human HepG2 cells at 2.5 to 5 uM in presence of simvastatin by Western blot analysis; assay type: functional, cell-based; conditions: dose 2.5-5 µM
Outline: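 HepG2 cells grown in MEM with 10 % FBS. Incubated overnight with test compound with or without simvastatin 40 μM (simvastatin dissolved in 0.1 M NaOH, pH 7.4). Lysates in 1 % NP-40 buffer; 25 µg protein run on 4–20 % SDS-PAGE. Immunoblotted for PCSK9 and LDLR, normalized to GAPDH by densitometry. Mean ± SD of three experiments, one-way ANOVA.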

HepG2 [19] = test: Downregulation of mature PCSK9 level in human HepG2 cells by Western blot analysis; assay type: functional, cell-based; outline: as §1
[20] = Toxicity in C57BL/6 mouse assessed as effect on kidney at 40 mg/kg, sc measured after 7 days by H and E staining based analysis; assay type: organism-based; conditions: in vivo, 168 h, time 7 day
[21] = Toxicity in C57BL/6 mouse assessed as defecations at 40 mg/kg, sc measured after 7 days; assay type: organism-based; conditions: in vivo, 168 h, time 7 day; outline: as §2
[22] = Toxicity in C57BL/6 mouse assessed as effect on spleen at 40 mg/kg, sc measured after 7 days by H and E staining based analysis; assay type: organism-based; conditions: in vivo, 168 h, time 7 day
[23] = Toxicity in C57BL/6 mouse assessed as effect on body weight at 40 mg/kg, sc measured after 7 days; assay type: organism-based; conditions: in vivo, 168 h, time 7 day; outline: as §2
[24] = Toxicity in C57BL/6 mouse assessed as reduction in ALT plasma level at 40 mg/kg, sc measured after 7 days by ELISA method; assay type: organism-based; conditions: in vivo, 168 h, time 7 day
Outline: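 Male C57BL/6J mice, 3 months old, dosed subcutaneously at 40 mg/kg daily for seven days in Transcutol. Killed under isoflurane 6 h after the final dose. Retro-orbital blood taken into EDTA and spun at 3000 rpm, 4 °C, 10 min. Plasma ALT measured by ELISA kit. Mean ± SEM, n = 5–6 per group.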

HepG2 [25] = test: Inhibition of simvastatin induced PCSK9 level in human HepG2 cells at 2.5 to 5 uM by Western blot analysis; assay type: functional, cell-based; conditions: dose 2.5-5 µM; outline: as §1
[26] = Toxicity in C57BL/6 mouse assessed as cellular necrosis at 40 mg/kg, sc measured after 7 days by histopathological analysis; assay type: organism-based; conditions: in vivo, 168 h, time 7 day; outline: as §2
[27] = Inhibition of PCSK9 expression in human HepG2 cells at 5 to 10 uM by ELISA method relative to control; assay type: functional; conditions: dose 5-10 µM
Outline: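 Secreted PCSK9 was measured in HepG2 conditioned media with a human PCSK9 DuoSet sandwich ELISA. Media were centrifuged at 15000 rpm for 10 min and diluted before reading absorbance at 450 nm. Values were normalized to HepG2 total protein content. Mean ± SD of three independent experiments.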

In the case of `Cc1cc(NCc2ccc(C(F)(F)F)cc2)cc(=O)n1Cc1ccc(C(F)(F)F)cc1`, the Activity (HepG2 [1]) is reported as “Active”, the Activity [2] is reported as “Non-Toxic” and the Activity [3] is reported as “Non-Toxic”. The Activity [4] was “Non-Toxic”, the Activity (HepG2 [5]) was over 95% and the Activity (HepG2 [6]) was “Active”. For the same compound, the Activity [7] was “Non-Toxic”, the Activity [8] was “Non-Toxic” and the Activity [9] was “Non-Toxic”. For the same compound, the Activity [10] was “Non-Toxic”, the Activity [11] was “Non-Toxic” and the Activity [12] was 100%. For the same compound, the Activity [13] was “Non-Toxic”, the Activity [14] was “Non-Toxic” and the Activity (HepG2 [15]) was “Active”. The Activity [16] was “Non-Toxic”, the Activity [17] was “Non-Toxic” and the Activity (HepG2 [18]) was “Active”. The Activity (HepG2 [19]) was “Active”, the Activity [20] was “Non-Toxic” and the Activity [21] was “Non-Toxic”. For the same compound, the Activity [22] was “Non-Toxic”, the Activity [23] was “Non-Toxic” and the Activity [24] was “Non-Toxic”. For the same compound, the inhibition (HepG2 [25]) was “Active”, the Activity [26] was “Non-Toxic” and the “inhibition (INH)” value [27] was 100%.
